Measurements: ChEMBL document CHEMBL1800022, “Structure-activity relationships of a series of analogues of the RFamide-related peptide 26RFa” (J Med Chem, 2011)
Activity calls are given as the source filed them. The calls are words filed in the database; no cut-off is given here. Residues, ends and D or L forms follow the SMILES beside them. *: point of attachment. Phenylacetyl(4-F) = O=C(Cc1ccc(F)cc1)*; NBn2 = c1ccc(CN(Cc2ccccc2)*)cc1; X2 = CN(C)C(=NCC(=O)*)N(C)C; NHBn = c1ccc(CN*)cc1; Bz = O=C(c1ccccc1)*

Tests used:
Type in all cases: functional, cell-based
[1] = molecular target: T1, Pyroglutamylated RF-amide peptide receptor (Homo sapiens) (UniProt Q96P65); assay: Agonist activity at DYKDDDDK-flagged human GPR103 receptor expressed in CHO-K1 cells co-expressing G-protein alpha16 assessed as stimulation of calcium mobilization at 10' -12 to 10^-5 M after 2 mins by fluorometric analysis
T1 sequence (whole entry): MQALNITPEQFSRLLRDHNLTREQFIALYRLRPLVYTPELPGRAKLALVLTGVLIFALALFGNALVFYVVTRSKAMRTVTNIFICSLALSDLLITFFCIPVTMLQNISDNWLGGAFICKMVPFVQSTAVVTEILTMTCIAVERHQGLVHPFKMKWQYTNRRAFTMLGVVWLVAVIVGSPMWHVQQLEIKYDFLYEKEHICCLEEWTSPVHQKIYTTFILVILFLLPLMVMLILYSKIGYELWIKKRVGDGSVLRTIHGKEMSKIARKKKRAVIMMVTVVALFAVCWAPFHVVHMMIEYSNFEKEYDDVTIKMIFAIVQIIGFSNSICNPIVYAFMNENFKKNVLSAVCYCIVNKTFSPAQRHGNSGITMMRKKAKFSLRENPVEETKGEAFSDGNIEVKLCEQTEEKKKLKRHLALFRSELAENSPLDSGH
Method in brief: (§1)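 CHO-K1 cells stably expressing Gα16 and C-terminally flag-tagged human GPR103 (Geneticin-selected), plated at 40 000 cells/well 24 h before assay. Loaded with 2 μM Fluo-4AM for 1 h, washed, then 30 min in HBSS with 2.5 mM probenecid and 5 mM HEPES. Peptides added at 10^-12 to 10^-5 M final and fluorescence read for 2 min. Triplicates; EC50 from sigmoidal variable-slope fit, at least three experiments.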

[2] = molecular target: T1, Pyroglutamylated RF-amide peptide receptor (Homo sapiens); assay: Antagonist activity at DYKDDDDK-flagged human GPR103 receptor expressed in CHO-K1 cells co-expressing G-protein alpha16 assessed as inhibition of 26RFa-induced calcium mobilization after 2 mins by fluorometric analysis
Method in brief: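 Same Gα16/flag-hGPR103 CHO-K1 cells, Fluo-4AM loading and HBSS/probenecid/HEPES buffer. Triplicates; IC50 reported as mean ± SEM of at least three experiments.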

[3] = molecular target: T2, Pyroglutamylated RF-amide peptide receptor (Homo sapiens, UniProt Q96P65); assay: Agonist activity at DYKDDDDK-flagged human GPR103 receptor expressed in CHO-K1 cells co-expressing G-protein alpha16 assessed as stimulation of calcium mobilization after 2 mins by fluorometric analysis; method in brief: as §1
T2 sequence (Q96P65 whole entry): T1 sequence (whole entry)

| Compound | Activity [1] | inhibition [2] | EC50 [3] [µM] |
| --- | --- | --- | --- |
| CC(C)C[C@H](NC(=O)[C@H](CC(N)=O)NC(=O)CNC(=O)[C@H](CC(C)C)NC(=O)[C@@H]1CCCN1C(=O)CNC(=O)[C@H](CO)NC(=O)[C@@H](N)[C@@H](C)O)C(=O)N[C@@H](C)C(=O)N[C@@H](CCC(=O)O)C(=O)N[C@@H](CCC(=O)O)C(=O)N[C@@H](CC(C)C)C(=O)N[C@@H](CC(N)=O)C(=O)NCC(=O)N[C@@H](Cc1ccc(O)cc1)C(=O)N[C@@H](CO)C(=O)N[C@@H](CCCNC(=N)N)C(=O)N[C@@H](CCCCN)C(N)=O (H-TSGPLGNLAEELNGYSRK-NH2) | inactive | inactive | – |
| N=C(N)NCCC[C@H](NC(=O)[C@H](Cc1ccccc1)NC(=O)[C@H](CO)NC(=O)[C@H](Cc1ccccc1)NC(=O)CNC(=O)CN)C(=O)N[C@@H](Cc1ccccc1)C(=O)N(Cc1ccccc1)Cc1ccccc1 (H-GGFSFRF-NBn2) | inactive | – | – |
| C[C@H](NC(=O)[C@H](CCCNC(=N)N)NC(=O)[C@H](Cc1ccccc1)NC(=O)[C@H](CO)NC(=O)[C@H](Cc1ccccc1)NC(=O)CNC(=O)CN)C(N)=O (H-GGFSFRA-NH2) | inactive | inactive | – |
| N=C(N)NCCC[C@H](NC(=O)[C@H](Cc1ccccc1)NC(=O)[C@H](CO)NC(=O)[C@H](Cc1ccccc1)NC(=O)CNC(=O)CN)C(=O)NCc1ccccc1 (H-GGFSFR-NHBn) | inactive | inactive | – |
| N=C(N)NCCC[C@H](NC(=O)[C@H](Cc1ccccc1)NC(=O)[C@H](CO)NC(=O)[C@@H](N)Cc1ccccc1)C(=O)N[C@@H](Cc1ccccc1)C(N)=O (H-FSFRF-NH2) | inactive | – | – |
| CC(C)C[C@H](NC(=O)[C@H](CCC(=O)O)NC(=O)[C@H](CCC(=O)O)NC(=O)[C@H](C)NC(=O)[C@H](CC(C)C)NC(=O)[C@@H](N)CC(N)=O)C(=O)N[C@@H](CC(N)=O)C(=O)NCC(=O)N[C@@H](Cc1ccc(O)cc1)C(=O)N[C@@H](CO)C(=O)N[C@@H](CCCNC(=N)N)C(=O)N[C@@H](CCCCN)C(=O)N[C@@H](CCCCN)C(=O)NCC(=O)NCC(=O)N[C@@H](Cc1ccccc1)C(=O)N[C@@H](CO)C(=O)N[C@@H](Cc1ccccc1)C(=O)N[C@@H](CCCNC(=N)N)C(=O)N[C@@H](Cc1ccccc1)C(N)=O (H-NLAEELNGYSRKKGGFSFRF-NH2) | – | – | 0.0302 |
| CC(C)C[C@H](NC(=O)[C@H](Cc1ccccc1)NC(=O)CNC(=O)CN)C(=O)N[C@@H](Cc1ccccc1)C(=O)N[C@@H](CCCN=C(N)N)C(=O)N[C@@H](Cc1ccccc1)C(N)=O (H-GGFLFRF-NH2) | – | – | 1.47 |
| CC(C)C[C@H](NC(=O)[C@H](CC(N)=O)NC(=O)CNC(=O)[C@H](CC(C)C)NC(=O)[C@@H]1CCCN1C(=O)CNC(=O)[C@H](CO)NC(=O)[C@@H](N)[C@@H](C)O)C(=O)N[C@@H](C)C(=O)N[C@@H](CCC(=O)O)C(=O)N[C@@H](CCC(=O)O)C(=O)N[C@@H](CC(C)C)C(=O)N[C@@H](CC(N)=O)C(=O)NCC(=O)N[C@@H](Cc1ccc(O)cc1)C(=O)N[C@@H](CO)C(=O)N[C@@H](CCCNC(=N)N)C(=O)N[C@@H](CCCCN)C(=O)N[C@@H](CCCCN)C(=O)NCC(=O)NCC(=O)N[C@@H](Cc1ccccc1)C(=O)N[C@@H](CO)C(=O)N[C@@H](Cc1ccccc1)C(=O)N[C@@H](CCCNC(=N)N)C(=O)N[C@@H](Cc1ccccc1)C(N)=O (H-TSGPLGNLAEELNGYSRKKGGFSFRF-NH2) | – | – | 0.0104 |
| CN(C)C(=NCC(=O)N[C@@H](Cc1ccccc1)C(=O)N[C@@H](CO)C(=O)N[C@@H](Cc1ccccc1)C(=O)N[C@@H](CCCNC(=N)N)C(=O)N[C@@H](Cc1ccccc1)C(N)=O)N(C)C (X2-FSFRF-NH2) | – | – | 0.455 |
| N=C(N)NCCC[C@H](NC(=O)[C@H](Cc1ccccc1)NC(=O)[C@H](CO)NC(=O)[C@H](Cc1ccccc1)NC(=O)CNC(=O)CNC(=O)c1ccccc1)C(=O)N[C@@H](Cc1ccccc1)C(N)=O (Bz-GGFSFRF-NH2) | – | – | 0.722 |
| NC(=O)[C@H](Cc1ccccc1)NC(=O)[C@H](CCCN=C(N)N)NC(=O)[C@H](Cc1ccccc1)NC(=O)[C@H](CO)NC(=O)[C@H](Cc1ccccc1)NC(=O)CNC(=O)CNC(=O)Cc1ccc(F)cc1 ({Phenylacetyl(4-F)}-GGFSFRF-NH2) | – | – | 0.83 |
